Results reported in ChEMBL document CHEMBL1275560, “Serial daptomycin selection generates daptomycin-nonsusceptible Staphylococcus aureus strains with a heterogeneous vancomycin-intermediate phenotype” (2008).
In brackets after ≈: the same amount, converted by molar mass. Activity calls are given as the source filed them. No cut-off for these calls is given here.

Columns and labels:
[1] = test system: Staphylococcus aureus; assay: Antimicrobial activity against methicillin-resistant Staphylococcus aureus N315DeltaIP assessed as decreased membrane potential; assay type: functional, organism-based
In short: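 Flow cytometry with DiOC2(3). Cells were grown to exponential phase (OD600 0.3) in MHB with 50 µg/ml calcium, then diluted 1:100 in kit buffer. GdCl3 was 200 µM final; CCCP-treated and heat-killed cells served as controls. TO-PRO-3 (500 nM) flagged damaged membranes. Dye at 30 µM, 4 min, room temperature. 10,000 cells per run, 488-nm excitation; red/green ratio of population mean fluorescence.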

[2] = test system: Staphylococcus aureus; assay: Antimicrobial activity against Staphylococcus aureus 10*3d1 by Etest method; assay type: functional
In short: (§1)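 MICs read by Etest on Mueller-Hinton agar, following the manufacturer's method. Agents tested were daptomycin, vancomycin, teicoplanin, linezolid, oxacillin, imipenem, bacitracin, fosfomycin and colistin. For fosfomycin the agar carried 25 µg/ml D-glucose-6-phosphate. The daptomycin Etest was also run with 200 µM gadolinium(III) chloride in the agar. Daptomycin MICs were read at both 24 h and 48 h.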

[3] = test system: Staphylococcus aureus; assay: Antimicrobial activity against Staphylococcus aureus 10*3d1-10 by Etest method; assay type: functional; in short: as §1
[4] = test system: Staphylococcus aureus; assay: Antimicrobial activity against methicillin-resistant Staphylococcus aureus 10*3d1 by Etest method in presence of 200 uM GdCl3; assay type: functional
In short: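 Etest on Mueller-Hinton agar containing gadolinium(III) chloride at 200 µM, used as a mechanosensitive channel (MscL) blocker; MICs read at 24 h and also at 48 h so a slowly growing resistant subpopulation is not missed. The strain is a two-step daptomycin-selected derivative of MRSA N315ΔIP, stocked at –80°C in 40% glycerol.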

[5] = test system: Staphylococcus aureus; assay: Antimicrobial activity against methicillin-resistant Staphylococcus aureus N315DeltaIP by Etest method; assay type: functional
In short: (§2)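 Etest MICs on Mueller-Hinton agar, run per manufacturer. Fosfomycin plates carried 25 µg/ml glucose-6-phosphate. Daptomycin Etest was also done with 200 µM GdCl3 in agar. Daptomycin MICs were read at 24 h and again at 48 h to capture slowly growing resistant subpopulations.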

[6] = test system: Staphylococcus aureus; assay: Antimicrobial activity against methicillin-resistant Staphylococcus aureus N315DeltaIP by Etest method in presence of 200 uM GdCl3
[7] = test system: Staphylococcus aureus; assay: Antimicrobial activity against methicillin-resistant Staphylococcus aureus N315DeltaIP heteroresistant subpopulations by Etest method; assay type: functional; in short: as §2

Compound | Activity [1] | MIC [2] | MIC [3] | MIC [4] | MIC [5] | MIC [6] | MIC [7]
CCCCCCCCCC(=O)N[C@@H](Cc1c[nH]c2ccccc12)C(=O)N[C@H](CC(N)=O)C(=O)N[C@@H](CC(=O)O)C(=O)N[C@@H]1C(=O)NCC(=O)N[C@@H](CCCN)C(=O)N[C@@H](CC(=O)O)C(=O)N[C@H](C)C(=O)N[C@@H](CC(=O)O)C(=O)NCC(=O)N[C@H](CO)C(=O)N[C@@H]([C@H](C)CC(=O)O)C(=O)N[C@@H](CC(=O)c2ccccc2N)C(=O)O[C@@H]1C | Active | 3 µg/mL (≈ 1.85 µM) | 1 µg/mL (≈ 0.617 µM) | 3 µg/mL | 0.5 µg/mL (≈ 0.309 µM) | 0.5 µg/mL | –
C[C@@H]1O[C@@H]1P(=O)(O)O [FOSFOMYCIN] | – | 0.5 µg/mL (≈ 3.62 µM) | 2 µg/mL (≈ 14.5 µM) | – | 12 µg/mL (≈ 86.9 µM) | – | –
C[C@@H](O)[C@H]1C(=O)N2C(C(=O)O)=C(SCCNC=N)C[C@H]12 [IMIPENEM ANHYDROUS] | – | > 32 µg/mL | > 32 µg/mL | – | 2 µg/mL (≈ 6.68 µM) | – | 3 µg/mL (≈ 10 µM)
Cc1onc(-c2ccccc2)c1C(=O)N[C@@H]1C(=O)N2[C@@H]1SC(C)(C)[C@@H]2C(=O)O [OXACILLIN] | – | > 256 µg/mL | > 256 µg/mL | – | 24 µg/mL (≈ 59.8 µM) | – | 192 µg/mL (≈ 478 µM)
CN[C@H](CC(C)C)C(=O)N[C@H]1C(=O)N[C@@H](CC(N)=O)C(=O)N[C@H]2C(=O)N[C@H]3C(=O)N[C@H](C(=O)N[C@H](C(=O)O)c4cc(O)cc(O)c4-c4cc3ccc4O)[C@H](O)c3ccc(c(Cl)c3)Oc3cc2cc(c3O[C@@H]2O[C@H](CO)[C@@H](O)[C@H](O)[C@H]2O[C@H]2C[C@](C)(N)[C@H](O)[C@H](C)O2)Oc2ccc(cc2Cl)[C@H]1O [VANCOMYCIN] | – | 3 µg/mL (≈ 2.07 µM) | – | – | 0.75 µg/mL (≈ 0.518 µM) | – | –
COLISTIN | – | 192 µg/mL | 192 µg/mL | – | 256 µg/mL | – | –
